The target of assay [1] is T1, recombinant GIPC PDZ (Homo sapiens, UniProt O14908).
T1 sequence (O14908 133-213 limits assumed): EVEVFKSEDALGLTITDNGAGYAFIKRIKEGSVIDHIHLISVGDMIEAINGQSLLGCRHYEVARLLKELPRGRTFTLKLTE
Briefly: Surface plasmon resonance binding to recombinant GIPC PDZ. In outline: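 Recombinant GIPC PDZ was amine-coupled to a CM5 chip with NHS/EDC at pH 5.5, the optimum found by pH scouting. Lipidated peptide analyte was diluted in HBS-EP from 10×Kd to 0.1×Kd. Runs used the instrument's kinetic/affinity workflow, and Kd was derived from sensorgram analysis.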

Assay [2] concerns ASPC-1 cells. Briefly: Thymidine incorporation. It is filed as cell-based, human. Particulars: for anti-proliferative activity, screening of lipidated peptides: ASPC-1 cells, [3H] thymidine incorporation, Figure 3A. In outline: (§1)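 About 2×10⁴ cells per well in 24-well plates were cultured with peptides, including a palmitoylated scrambled-sequence control, for the indicated time. Media were RPMI-1640 with 10% FBS for ASPC-1 and DMEM with 10% FBS for MiaPaca-2. [³H]thymidine was then added for 4 h. Cells were washed in ice-cold PBS, fixed in chilled methanol and lysed in 0.1 N NaOH, and TCA-precipitable radioactivity was counted. Error bars are SD; t-test.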
In general terms: Dividing cells build labelled thymidine or BrdU into new DNA.

Assay [3] concerns Id-1, E-cadherin expression. Briefly: Western blot of differentiation markers. It is filed as cell-based, human. Particulars: Figure 6B. In outline:
(§2)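 Whole-cell lysates were made in NP-40 buffer with protease and phosphatase inhibitors and cleared at 12,000 rpm for 10 min at 4 °C. Proteins were separated by SDS-PAGE, transferred to PVDF, immunoblotted and detected by chemiluminescence. Cells were harvested at 70–80% confluence.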
Background: In western blotting, separated proteins are transferred to a membrane and probed.

Assay [4] has as its system MiaPaca-2 cells. In words: Thymidine incorporation. It is filed as cell-based, human. As to conditions: MiaPaca-2, AP1063 as control, Figure 3D. In outline:
as §1

Assay [5] relates to Smad-1/5 phosphorylation. Briefly: Western blot of Smad phosphorylation and expression. It is filed as cell-based, human. As to conditions: Figure 5B. A digest of the protocol:
as §2

Assay [6] has as its system subcutaneous ASPC-1 tumor. Briefly: Subcutaneous ASPC-1 tumor model, intratumoral peptide injection. Particulars: subcutaneous ASPC-1 model, compared to AP1063, Supplementary Figure S2. It is filed as in vivo, SCID mice. A digest of the protocol: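 Male SCID mice aged 6–8 weeks received 5×10⁶ ASPC-1 cells in 100 μl PBS subcutaneously in the right flank. After 9 days they were randomized (n=7 per group) to daily intratumoral peptide at 500 μg/mouse/day in PBS containing 80% DMSO for 3 weeks; comparator was a scrambled palmitoylated peptide. Tumors were fixed in 10% neutral buffered formalin for 24 h, paraffin-embedded and immunostained (DAB, hematoxylin counterstain). t-test.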

The test system of assay [7] is Endoglin-GIPC interaction. In words: Immunoprecipitation of endoglin-GIPC interaction. It is filed as cell-based, human. Particulars: ASPC-1 and MiaPaca-2 cell lines, Figure 3B.
Assay [8] deals with T2, Endoglin C-terminal peptide AP1013 (N-myristoyl-PCSTSSMA) (Homo sapiens).
T2 chain: Myristoyl-PCSTSSMA
In words: SPR.

Ends that are not written are not given here. Peptide text beside a SMILES is read from it. * marks the point of attachment. Palmitoyl = CCCCCCCCCCCCCCCC(=O)*; Myristoyl = CCCCCCCCCCCCCC(=O)*

In general, Kd refers to the constant that tells how readily two partners part at equilibrium.

For `CCCCCCCCCCCCCC(=O)N1CCC[C@H]1C(=O)N[C@@H](CS)C(=O)N[C@@H](CO)C(=O)N[C@H](C(=O)N[C@@H](CO)C(=O)N[C@@H](CO)C(=O)N[C@@H](CCSC)C(=O)N[C@@H](C)C(=O)O)[C@@H](C)O` [AP1013, Myristoyl-PCSTSSMA] (Myristoyl-PCSTSSMA-OH), the Kd in assay [1] was 7.1 ± 2.8 µM.

Ac-PCSTSSMA [AP1030]: the “anti-proliferative activity, screening of lipidated peptides” value (“anti-proliferative activity, screening” for short) in assay [2] is listed as “ineffective”.

With Palmitoyl-PCSTSSMA [AP1032], in assay [3] (ASPC-1 and MiaPaca-2, 100 μmol/L peptide), the Id-1 expression result was “inhibited Id-1 expression”. For the same molecule, the E-cadherin expression result in assay [3] (Western blot, 100 μmol/L peptide) is “did not significantly increase”. Besides, the inhibition of proliferation entry in assay [4] is on record as “inhibited proliferation”. Further, in assay [5], the Smad-1/5 phosphorylation result was “clearly inhibits”; the “expressions of Smad1 and Smad 2” value was “also inhibited”. Further, in assay [2] (ASPC-1, AP1063 as control, Figure 3C), the inhibition of proliferation entry is listed as “inhibited proliferation”. In addition, in assay [2], the “anti-proliferative activity, screening” value is “highest anti-proliferative activity”. In assay [6], the “microvessel density (MVD)” value is “significant decrease in MVD” and the necrotic area entry is “increased necrotic area”. Besides, in assay [7], the “inhibition of endoglin-GIPC interaction” value is “effectively inhibited endoglin-GIPC interaction”.

As to Palmitoyl-SMTSCAPS [AP1063], the “inhibition of endoglin-GIPC interaction” value in assay [7] was “could not”.

Regarding “myristoyl-PCSTSS[K(εN-benzoyl)]A [AP1035]”, in assay [2], the “anti-proliferative activity, screening” value was “not superior to the corresponding non-modified AP1013”.

In the case of “myristoyl-PCST[K(εN-benzoyl)]SMA [AP1036]”, the “anti-proliferative activity, screening” value in assay [2] was “not superior to the corresponding non-modified AP1013”.

B1: GIPC PDZ domain PDZ (protein)
chain: EVEVFKSEDALGLTITDNGAGYAFIKRIKEGSVIDHIHLISVGDMIEAINGQSLLGCRHYEVARLLKELPRGRTFTLKLTE
Turning to B1, the Kd in assay [8] was 7.1 µM.

The values are drawn from PMC4229952 (Molecular cancer therapeutics, 2014).
